One assay deals with NFF. Nature of the assay: Cytotoxicity against human NFF cells after 3 days by sulforhodamine B assay. As to conditions: 72 h. The assay is classed as cell-based. In a few lines: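 Neonatal foreskin fibroblasts grown in RPMI 1640 with 10% FCS and 1% streptomycin at 37 °C, 5% CO2, kept in log phase. Seeded at 3000/well and grown 24 h before treatment. Compounds diluted from DMSO into medium (≤1% DMSO); controls got matching DMSO. After 3 days, PBS wash, fixation in methylated spirits, total protein by sulforhodamine B. Triplicate, three independent experiments.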

A short description of assay [1]: Selectivity index, ratio of IC50 for human NFF cells to IC50 for chloroquine-sensitive ring stage plasmodium falciparum 3D7.
The subject of assay [2] is Plasmodium falciparum. Nature of the assay: Antimalarial activity against chloroquine-sensitive ring stage plasmodium falciparum 3D7 infected in erythrocytes assessed as [3H]hypoxanthine incorporation after 48 hrs by liquid scintillation counting. The format is functional, organism-based. The method, boiled down:
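P. falciparum 3D7-infected type O+ erythrocytes (0.5% parasitemia, 2.5% hematocrit) incubated with serial dilutions for 48 h under standard culture conditions. 0.5 μCi 3H-hypoxanthine then added and culture continued a further 24 h. Incorporation counted by liquid scintillation against 0.5% DMSO controls. IC50 by linear interpolation of inhibition curves. Mean of three independent experiments, each in triplicate, ±SD.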

In assay [3] the test system is Plasmodium falciparum. Nature of the assay: Antimalarial activity against chloroquine-resistant ring stage plasmodium falciparum Dd2 infected in erythrocytes assessed as [3H]hypoxanthine incorporation after 48 hrs by liquid scintillation counting. The format is functional, organism-based. The method, boiled down: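 Infected erythrocytes at 0.5% parasitemia and 2.5% hematocrit were plated into serial dilutions of test compound or chloroquine control. After 48 h under standard culture conditions, 0.5 μCi 3H-hypoxanthine was added per well and incubation continued 24 h. Cells were harvested onto filter mats and counted by scintillation. Inhibition was set against 0.5% DMSO controls, and IC50 was obtained by linear interpolation. Mean ± SD of three independent triplicate experiments.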

In a further assay the test system is Pseudomonas aeruginosa. The assay is described as follows: Antibacterial activity against Pseudomonas aeruginosa. The format is functional, organism-based.
Another assay concerns Staphylococcus aureus. The assay is described as follows: Antibacterial activity against Staphylococcus aureus. The format is functional, organism-based.

pIC50: −log10 of the molar value. Values after ≈ are worked out from the molar mass of the structure shown.

In general, pIC50 refers to the negative decadic logarithm of the IC50, by convention in mol/L. As a reminder, the IC50 is the midpoint of a concentration-inhibition curve. High values mean a need for much substance, low ones inhibition by little substance.

As to `COC1=CC(=O)c2c(O)c3c(c(O)c2C1=O)C[C@@](C)(O)C[C@@H]3O`, the pIC50 in the assay with NFF is 4.36; with Plasmodium falciparum [2], 5.33; in the assay on Plasmodium falciparum [3], 4.95. In addition, the “Ratio IC50” value in assay [1] amounted to 9.3.
As to `COC1=CC(=O)c2c(O)c3c(c(O)c2C1=O)C[C@](C)(O)C[C@@H]3O`, the results for the IC50 in the assay on Pseudomonas aeruginosa and in the assay on Staphylococcus aureus were more than 50 µg/mL and 3 µg/mL (≈ 9.37 µM), respectively. Further, the pIC50 with NFF is 4.81; with Plasmodium falciparum [2], 5.72; with Plasmodium falciparum [3], 5.66. The “Ratio IC50” value in assay [1] was found to be 8.2.
`COC1=CC(=O)c2c(O)c3c(c(O)c2C1=O)C[C@](C)(O)CC3`: the pIC50 is 4.26 with NFF, 5.35 with Plasmodium falciparum [2] and 5.28 in the assay with Plasmodium falciparum [3]. The “Ratio IC50” value in assay [1] was 12.1.
Consider `CC(C)(C)OC(=O)NCCCNC1=CC(=O)c2c(O)c3c(c(O)c2C1=O)C[C@](C)(O)C[C@@H]3O`, for which the pIC50 was 4.44 with NFF and 5.17 in the assay on Plasmodium falciparum [2]. In assay [1], the “Ratio IC50” value was 5.4.
In the same order, the values of `CCCNC1=CC(=O)c2c(O)c3c(c(O)c2C1=O)C[C@](C)(O)C[C@@H]3O` are 4.10, 5.37 and 18.3.
On the same counts, the results for `C[C@]1(O)Cc2c(O)c3c(c(O)c2[C@@H](O)C1)C(=O)C=C(NCCCN)C3=O` are 4.05, 4.78 and 5.4.
In the same order, the values of `COCCNC1=CC(=O)c2c(O)c3c(c(O)c2C1=O)C[C@](C)(O)C[C@@H]3O` are 4.07, 4.99 and 8.2.
Consider `C[C@]1(O)Cc2c(O)c3c(c(O)c2[C@@H](O)C1)C(=O)C=C(NCCc1ccccc1)C3=O`, for which the figures for the pIC50 in the assay on NFF and in the assay on Plasmodium falciparum [2] were 5.46 and 5.42, respectively. Besides, the “Ratio IC50” value in assay [1] was 0.9.
On the same counts, the results for `C[C@]1(O)Cc2c(O)c3c(c(O)c2[C@@H](O)C1)C(=O)C=C(NCCc1ccc(O)cc1)C3=O` are 4.63, 5.62 and 9.7.
Turning to `C[C@]1(O)Cc2c(O)c3c(c(O)c2[C@@H](O)C1)C(=O)C=C(NCCc1ccc(Cl)cc1)C3=O`, the pIC50 in the assay with NFF was 4.18; in the assay with Plasmodium falciparum [2], 5.38. Also, in assay [1], the “Ratio IC50” value was 15.7.
On the same counts, the results for `C[C@]1(O)Cc2c(O)c3c(c(O)c2[C@@H](O)C1)C(=O)C=C(NCCN1CCOCC1)C3=O` are 4.21, 4.80 and 3.9.
For the molecule `C[C@]1(O)Cc2c(O)c3c(c(O)c2[C@@H](O)C1)C(=O)C=C(NCc1ccccc1)C3=O`, the pIC50 in the assay on NFF is 4.97; in the assay with Plasmodium falciparum [2], 5.13. Also, the “Ratio IC50” value in assay [1] amounted to 1.4.
In the same order, the values of `CNC1=CC(=O)c2c(O)c3c(c(O)c2C1=O)C[C@](C)(O)C[C@@H]3O` are 4.23, 5.16 and 8.6.
Regarding `C[C@]1(O)Cc2c(O)c3c(c(O)c2[C@@H](O)C1)C(=O)C=C(NCCN1CCCC1)C3=O`, the figures for the pIC50 in the assay with NFF and with Plasmodium falciparum [2] were 4.80 and 5.20, respectively. The “Ratio IC50” value in assay [1] turned out to be 2.5.
Regarding `COc1cc(O)c2c(c1O)C(=O)c1cc(C)ccc1C2=O` [AUSTROCORTIRUBIN], the pIC50 in the assay with NFF is 4.12; in the assay with Plasmodium falciparum [2], less than 4.30; in the assay with Plasmodium falciparum [3], less than 4.30.
The molecule `CCN(CC)CCCC(C)Nc1ccnc2cc(Cl)ccc12` (stereo unspecified) [CHLOROQUINE] showed a pIC50 in the assay with NFF of 4.43.

Source of the values: ChEMBL document CHEMBL2203201, “Synthesis and antimalarial evaluation of a screening library based on a tetrahydroanthraquinone natural product scaffold” (Bioorg Med Chem, 2012).
